Reference: ChEMBL document CHEMBL1159060, “2-Dialkynyl derivatives of (N)-methanocarba nucleosides: 'Clickable' A(3) adenosine receptor-selective agonists” (Bioorg Med Chem, 2010)

Key:
[1] = target: T1, Adenosine receptor A1 (Homo sapiens) (UniProt P30542); test: Displacement of [3H]NECA from human recombinant adenosine A1 receptor expressed in CHO cells at 10 uM by liquid scintillation counting; format: cell-based
T1 sequence (whole entry): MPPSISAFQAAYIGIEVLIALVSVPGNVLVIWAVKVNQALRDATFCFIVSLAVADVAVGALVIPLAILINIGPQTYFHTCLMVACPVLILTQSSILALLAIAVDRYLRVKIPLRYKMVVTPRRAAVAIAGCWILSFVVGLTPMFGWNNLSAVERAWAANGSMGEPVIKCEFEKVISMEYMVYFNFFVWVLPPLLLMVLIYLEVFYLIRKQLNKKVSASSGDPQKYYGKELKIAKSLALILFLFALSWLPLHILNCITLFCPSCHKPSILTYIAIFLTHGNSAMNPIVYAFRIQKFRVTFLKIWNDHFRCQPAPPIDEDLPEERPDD
Procedure, shortened: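 CHO membranes stably expressing hA1AR, pretreated with adenosine deaminase (3 units/mL, 30 min, 37 °C), 22 μg protein/tube. […] GF/B filtration, scintillation counting, percent inhibition at 10 μM.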

[2] = target: T2, Adenosine receptor A2a (Homo sapiens, UniProt P29274); test: Displacement of [3H]CGS21680 from human recombinant adenosine A2A receptor expressed in HEK293 cells at 10 uM by liquid scintillation counting; format: cell-based
T2 sequence (P29274 whole entry): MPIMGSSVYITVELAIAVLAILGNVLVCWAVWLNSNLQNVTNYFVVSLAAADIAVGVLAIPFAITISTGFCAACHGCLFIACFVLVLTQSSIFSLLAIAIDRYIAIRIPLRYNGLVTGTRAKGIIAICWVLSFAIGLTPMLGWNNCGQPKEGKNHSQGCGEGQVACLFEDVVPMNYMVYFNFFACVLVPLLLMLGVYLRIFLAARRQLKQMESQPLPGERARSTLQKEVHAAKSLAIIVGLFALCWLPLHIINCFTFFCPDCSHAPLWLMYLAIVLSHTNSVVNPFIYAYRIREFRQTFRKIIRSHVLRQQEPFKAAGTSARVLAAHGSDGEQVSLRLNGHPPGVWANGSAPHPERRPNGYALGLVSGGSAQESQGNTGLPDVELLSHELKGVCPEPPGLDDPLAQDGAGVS
Procedure, shortened: (§1)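 HEK293 membranes stably expressing hA2AAR (20 μg protein/tube), deaminase-treated (3 units/mL, 30 min, 37 °C). Competition against 10 nM [3H]CGS21680 in Tris-HCl 50 mM pH 7.5 with 10 mM MgCl2, 25 °C for 60 min. […] Filtered on GF/B, scintillation counted.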

[3] = target: T3, Adenosine receptor A3 (Homo sapiens, UniProt P0DMS8); test: Displacement of I-AB-MECA from human recombinant adenosine A3 receptor expressed in CHO cells
T3 sequence (P0DMS8 whole entry): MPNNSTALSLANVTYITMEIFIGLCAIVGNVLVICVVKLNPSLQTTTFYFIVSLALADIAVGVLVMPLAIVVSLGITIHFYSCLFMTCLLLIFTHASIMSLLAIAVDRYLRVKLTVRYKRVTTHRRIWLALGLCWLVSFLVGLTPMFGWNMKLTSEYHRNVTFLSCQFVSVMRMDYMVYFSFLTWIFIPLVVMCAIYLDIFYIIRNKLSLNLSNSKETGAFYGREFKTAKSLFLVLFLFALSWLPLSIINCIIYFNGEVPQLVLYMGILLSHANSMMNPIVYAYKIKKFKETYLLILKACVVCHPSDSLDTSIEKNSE

[4] = target: T2, Adenosine receptor A2a; test: Displacement of [3H]CGS21680 from human recombinant adenosine A2A receptor expressed in HEK293 cells by liquid scintillation counting; format: cell-based; procedure, shortened: as §1
[5] = target: Adenosine receptors; A1 & A3 (Homo sapiens) (UniProt P30542+P0DMS8); test: Selectivity for human adenosine A3 receptor over human adenosine A1 receptor
[6] = organism: Homo sapiens; test: Selectivity ratio of Ki for human adenosine A2A receptor to Ki for human adenosine A3 receptor
[7] = target: T4, Adenosine receptor A2b (Homo sapiens) (UniProt P29275); test: Agonist activity at human recombinant adenosine A2B receptor expressed in CHO cells assessed as stimulation of cAMP accumulation at 10 uM by liquid scintillation spectrophotometry relative to NECA
T4 sequence (whole entry): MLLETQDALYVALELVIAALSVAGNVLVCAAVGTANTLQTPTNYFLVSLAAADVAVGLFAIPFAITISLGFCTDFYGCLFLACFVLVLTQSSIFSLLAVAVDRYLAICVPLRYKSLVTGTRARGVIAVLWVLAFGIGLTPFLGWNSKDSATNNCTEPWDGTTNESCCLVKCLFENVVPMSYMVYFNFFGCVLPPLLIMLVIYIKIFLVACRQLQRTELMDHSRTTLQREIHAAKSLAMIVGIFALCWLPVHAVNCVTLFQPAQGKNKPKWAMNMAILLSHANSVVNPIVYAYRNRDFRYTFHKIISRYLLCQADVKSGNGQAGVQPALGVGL

Row | SMILES | inhibition [1] | inhibition [2] | Ki [3] | also measured
1 | CNC(=O)[C@@]12C[C@@H]1[C@@H](n1cnc3c(NCc4cccc(Cl)c4)nc(C#CCCC(=O)NCCNC(=O)CCCCCNC(=O)CCCCC4SCC5NC(=O)NC54)nc31)[C@H](O)[C@@H]2O (some centres not stated) | 12% | 47% | 57.7 nM | –
2 | CNC(=O)[C@@]12C[C@@H]1[C@@H](n1cnc3c(NCc4cccc(Cl)c4)nc(C#CCCCCc4cn(-c5ccc(N)cc5)nn4)nc31)[C@H](O)[C@@H]2O | 3% | – | – | –
3 | CNC(=O)[C@@]12C[C@@H]1[C@@H](n1cnc3c(NCc4cccc(Cl)c4)nc(C#CCCCCc4cn(CCCCNC(C)=O)nn4)nc31)[C@H](O)[C@@H]2O | 17% | – | – | –
4 | CNC(=O)[C@@]12C[C@@H]1[C@@H](n1cnc3c(NCc4cccc(Cl)c4)nc(C#CCCCCc4cn(Cc5ccc(-n6sccc6=O)cc5)nn4)nc31)[C@H](O)[C@@H]2O | 15% | 49% | – | –
5 | CNC(=O)[C@@]12C[C@@H]1[C@@H](n1cnc3c(NCc4cccc(Cl)c4)nc(C#CCCCCc4cn(CCCCCCNC5SCC6NC(=O)NC65)nn4)nc31)[C@H](O)[C@@H]2O (some centres not stated) | – | 27% | 285 nM | inhibition (INH) [1]: 0%
6 | C#CCCCCC#Cc1nc(NCc2cccc(Cl)c2)c2ncn([C@H]3[C@H](O)[C@H](O)[C@]4(C(=O)NC)C[C@H]34)c2n1 | 31% | – | 29.4 nM | Ki [4]: 7040 nM; Selectivity ratio [5]: > 400; Ratio Ki [6]: 300
7 | CCNC(=O)[C@H]1O[C@@H](n2cnc3c(N)ncnc32)[C@H](O)[C@@H]1O | – | – | – | Activity [7]: 100%
8 | CNC(=O)[C@@]12C[C@@H]1[C@@H](n1cnc3c(NCc4cccc(Cl)c4)nc(C#CCCC(=O)NCCNC(=O)CCCCC4SCC5NC(=O)NC54)nc31)[C@H](O)[C@@H]2O (some centres not stated) | 1% | 51% | 36.4 nM | –
9 | CNC(=O)[C@@]12C[C@@H]1[C@@H](n1cnc3c(NCc4cccc(Cl)c4)nc(C#CCCCCc4cn(C56CC7CC(CC(C7)C5)C6)nn4)nc31)[C@H](O)[C@@H]2O | 22% | – | – | Ratio Ki [6]: 500; Activity [7]: 36.5%
10 | C#CCCCC#Cc1nc(NCc2cccc(Cl)c2)c2ncn([C@@H]3[C@H](O)[C@H](O)[C@]4(C(=O)NC)C[C@H]34)c2n1 | 36% | – | 23.6 nM | Ki [4]: 4330 nM; Selectivity ratio [5]: > 400; Ratio Ki [6]: 300
11 | CNC(=O)[C@@]12C[C@@H]1[C@@H](n1cnc3c(NCc4cccc(Cl)c4)nc(C#CCCCCc4cn(CCCCCCNC(=O)c5ccc(-c6c7ccc(=N)c(S(=O)(=O)O)c-7oc7c(S(=O)(=O)O)c(N)ccc67)c(C(=O)O)c5)nn4)nc31)[C@H](O)[C@@H]2O | – | 23% | 416 nM | inhibition (INH) [1]: 0%
12 | CNC(=O)[C@@]12C[C@@H]1[C@@H](n1cnc3c(NCc4cccc(Cl)c4)nc(C#CCCCCc4cn(-c5ccc(C(=O)O)cc5)nn4)nc31)[C@H](O)[C@@H]2O | 0% | 40% | – | –
13 | CNC(=O)[C@@]12C[C@@H]1[C@@H](n1cnc3c(NCc4cccc(Cl)c4)nc(C#CCCCCc4cn(-c5ccc(N=C=S)cc5)nn4)nc31)[C@H](O)[C@@H]2O | 2% | 28% | – | –
14 | CNC(=O)[C@@]12C[C@@H]1[C@@H](n1cnc3c(NCc4cccc(Cl)c4)nc(C#CCCCCc4cn(CCCCN)nn4)nc31)[C@H](O)[C@@H]2O | 13% | – | – | –
15 | CNC(=O)[C@@]12C[C@@H]1[C@@H](n1cnc3c(NCc4cccc(Cl)c4)nc(C#CCCCCc4cn(CCNC(C)=O)nn4)nc31)[C@H](O)[C@@H]2O | 12% | – | – | Ratio Ki [6]: 109; Activity [7]: 19.4%
16 | CCN1\C(=C/C=C/C=C/C2=[N+](CCCCCC(=O)NCCNC(=O)CCC#Cc3nc(NCc4cccc(Cl)c4)c4ncn([C@H]5[C@H](O)[C@H](O)[C@]6(C(=O)NC)C[C@H]56)c4n3)c3ccc(S(=O)(=O)[O-])cc3C2(C)C)C(C)(C)c2cc(S(=O)(=O)O)ccc21 | 36% | – | – | Ki [4]: 4730 nM
17 | CNC(=O)[C@@]12C[C@@H]1[C@@H](n1cnc3c(NCc4cccc(Cl)c4)nc(-c4nnn(-c5ccc(N=C=S)cc5)c4CCCCc4cn(-c5ccc(N=C=S)cc5)nn4)nc31)[C@H](O)[C@@H]2O | 4% | 40% | – | –
